From ChEMBL document CHEMBL4007441, “Novel Design of Heptad Amphiphiles To Enhance Cell Selectivity, Salt Resistance, Antibiofilm Properties and Their Membrane-Disruptive Mechanism” (J Med Chem, 2017) come the findings set out here.

Active and inactive are the calls of the source. The calls are words filed in the database; no cut-off is given here.

Test [1] relates to Pseudomonas aeruginosa. In words: Antibiofilm activity against Pseudomonas aeruginosa ATCC 27853 assessed as reduction in cell density of biofilm at 4 times MIC after 1 hr by SEM analysis. The format is functional. The procedure, abridged: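 Biofilm imaging: biofilms grown on sterile coverslips in 12-well wells were treated with peptides at 4 × MIC for 1 h, then fixed overnight in 2.5% glutaraldehyde and viewed by SEM. Untreated control. At least three repeats.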

The subject of test [2] is Pseudomonas aeruginosa. In words: Antibacterial activity against Pseudomonas aeruginosa ATCC 27853 after 18 hrs by broth microdilution method. The format is functional. The note with it: ATCC 27853, 18 h. The procedure, abridged: (§1)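 Broth microdilution in Mueller-Hinton broth. Exponential-phase bacteria (37 °C, 220 rpm shaking) were diluted to about 1 × 10^6 CFU/mL and mixed 1:1 with two-fold serial peptide dilutions. MIC is the lowest concentration with no visible turbidity after 18 h at 37 °C. Controls were uninoculated MHB and untreated culture. Run at least three times, two replicates each.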
On the technique in general: Dilution methods test growth across graded concentrations, often in twofold steps.

In test [3] the test system is Staphylococcus aureus. The test can be described thus: Antibacterial activity against Staphylococcus aureus ATCC 29213 after 18 hrs by broth microdilution method. To be noted: ATCC 29213, 18 h. The format is functional. The method in brief:
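Broth microdilution. Exponential-phase bacteria grown in MHB at 37 °C, diluted to about 1 × 10^6 CFU/mL in MHB and mixed 1:1 with two-fold dilutions of peptide. MIC is the lowest concentration with no visible turbidity after 18 h at 37 °C. Controls were uninoculated broth and peptide-free culture. At least three repeats, duplicates each.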

The test system of test [4] is Pseudomonas aeruginosa. In words: Antibacterial activity against gentamicin-resistant Pseudomonas aeruginosa 11421 after 18 hrs by broth microdilution method. The note with it: Pseudomonas aeruginosa, 11421, 18 h. The format is functional. The method in brief:
(§2)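 Broth microdilution in Mueller-Hinton broth. Exponential-phase bacteria (37 °C, 220 rpm shaking) were diluted to about 1 × 10^6 CFU/mL and mixed 1:1 with two-fold serial peptide dilutions. Controls were uninoculated MHB and untreated culture. Run at least three times, two replicates each.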

The test system of test [5] is RAW264.7. The test can be described thus: Inhibition of LPS-induced TLR4 negative regulation in mouse RAW264.7 cells at 10 mg/L after 18 hrs by Western blot analysis. The format is functional, cell-based. The method in brief:
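Western blot of RAW264.7 lysates after 18 h with LPS at 100 ng/mL, with or without peptide at 10 mg/L. Lysates were run on 8% or 12% SDS-PAGE, transferred to PVDF and blocked in 5% milk/TBST. Primary antibodies were applied at 4 °C overnight, then HRP secondary and ECL detection. β-actin was the loading control.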
For orientation: In western blotting, separated proteins are transferred to a membrane and probed.

Test [6] concerns Pseudomonas aeruginosa. In words: Antibacterial activity against Pseudomonas aeruginosa 25349 clinical isolate after 18 hrs by broth microdilution method. The note with it: Pseudomonas aeruginosa, 25349, 18 h. It is filed as functional.
Test [7] has as its system Pseudomonas aeruginosa. In words: Antibacterial activity against ciprofloxacin-resistant Pseudomonas aeruginosa 11411 after 18 hrs by broth microdilution method. It is filed as functional. The note with it: Pseudomonas aeruginosa, 11411, 18 h. The method in brief: as §2
For test [8], the system named is Pseudomonas aeruginosa. The test can be described thus: Antibacterial activity against Pseudomonas aeruginosa ATCC 27853 after 18 hrs in presence of NaCl by broth microdilution method. The format is functional. The note with it: ATCC 27853, 18 h. The procedure, abridged: (§3)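 Broth microdilution MIC against ATCC 27853 in Mueller-Hinton broth with added salt at final concentrations: NaCl 150 mM, KCl 4.5 mM, NH4Cl 6 µM, ZnCl2 8 µM, FeCl3 4 µM. Inoculum about 1 × 10^6 CFU/mL from exponential phase, mixed 1:1 with two-fold peptide dilutions. MIC read as no visible turbidity after 18 h at 37 °C.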

Test [9] has as its system Pseudomonas aeruginosa. The test can be described thus: Antibacterial activity against Pseudomonas aeruginosa ATCC 27853 after 18 hrs in presence of KCl by broth microdilution method. The note with it: ATCC 27853, 18 h. It is filed as functional. The method in brief: as §3
Test [10] concerns Pseudomonas aeruginosa. In words: Antibacterial activity against Pseudomonas aeruginosa CICC 21630 after 18 hrs by broth microdilution method. The format is functional. The note with it: CICC 21630, 18 h. The procedure, abridged: as §1
Test [11] concerns Pseudomonas aeruginosa. The test can be described thus: Antibacterial activity against Pseudomonas aeruginosa ATCC 27853 assessed as induction of membrane damage at MIC after 1 hr by TEM analysis. It is filed as functional. The procedure, abridged:
(§4)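 For TEM, exponential-phase cells were washed in PBS pH 7.4, adjusted to OD600 0.2 and treated at 1 × MIC for 60 min at 37 °C. Fixation was 2.5% glutaraldehyde at 4 °C overnight, then 2% osmium tetroxide for 70 min. Samples went through a graded ethanol series, ethanol/acetone and acetone before imaging. Untreated control.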

Test [12] concerns Pseudomonas aeruginosa. In words: Antibacterial activity against Pseudomonas aeruginosa ATCC 27853 assessed as induction of membrane corrugation at MIC after 1 hr by SEM analysis. The format is functional. The method in brief: (§5)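 For SEM, exponential-phase cells were washed in PBS pH 7.4, set to OD600 0.2 and exposed to 1 × MIC for 60 min at 37 °C. They were fixed in 2.5% glutaraldehyde at 4 °C overnight, dehydrated through graded ethanol and tert-butanol, dried, gold-coated and imaged. Untreated control. At least three repeats, duplicates.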

For test [13], the system named is Pseudomonas aeruginosa. The test can be described thus: Antibacterial activity against Pseudomonas aeruginosa ATCC 27853 assessed as induction of cytoplasmic membrane depolarization after 90 min incubation under dark condition by diSC3-5 dye-based fluorescence analysis. It is filed as functional. The procedure, abridged:
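Exponential-phase cells were washed three times in 5 mM HEPES (pH 7.4). diSC3-5 (0.4 µM final) and KCl (0.1 M final) were added, then the cells were incubated 90 min at 37 °C in the dark. Peptide at a range of concentrations was added and fluorescence followed at ex 622/em 670 nm. Three independent experiments, duplicates each.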

For test [14], the system named is Pseudomonas aeruginosa. In words: Antibacterial activity against Pseudomonas aeruginosa ATCC 27853 assessed as induction of membrane distortion at MIC after 1 hr by SEM analysis. The format is functional. The procedure, abridged:
as §5

The test system of test [15] is Pseudomonas aeruginosa. In words: Antibacterial activity against Pseudomonas aeruginosa ATCC 27853 assessed as induction of intracellular content dispersion at MIC after 1 hr by TEM analysis. It is filed as functional, cell-based. The method in brief:
as §4

For test [16], the system named is Pseudomonas aeruginosa. The test can be described thus: Antibacterial activity against Pseudomonas aeruginosa ATCC 27853 assessed as induction of membrane damage at MIC after 1 hr by SEM analysis. The format is functional. The procedure, abridged:
as §5

Test [17] relates to Pseudomonas aeruginosa. In words: Antibacterial activity against Pseudomonas aeruginosa ATCC 27853 assessed as induction of membrane integrity disruption at MIC after 15 mins by PI-staining based flow cytometry (reference value: 4.7%).

The term MIC denotes the least concentration at which growth counts as inhibited. H-LRRLRRRWWRRRLRRL-NH2: in test [1], the result was Active. For the same substance, the MIC in [2] came to 8 µg/mL; in [3], 8 µg/mL; in [4], 16 µg/mL; in test [6], 16 µg/mL; in test [7] it was 8 µg/mL; in test [8], 16 µg/mL. For the same substance, the MIC in test [9] and in test [10] was 8 µg/mL in each case. Moreover, the inhibition result in [5] is “Active”.

H-LRRLRRRWWWRRRLRRL-NH2: the result in test [1], in [11], in test [12], in [14], in test [15] and in [16] was Active. Also, the MIC was 4 µg/mL in test [2]; 8 µg/mL in test [3]; 8 µg/mL in test [4]; 4 µg/mL in test [6]; 4 µg/mL in test [7]; 8 µg/mL in test [8]. Besides, the MIC in [9] and in test [10] was 4 µg/mL each time. In addition, in test [5], the inhibition entry was “Active”. The Activity entry in test [13] is “Dose-dependent effect”; in test [17], 99.5%.
